Shown are actives, neighbours in structure and some others; about 3% of the full set was active somewhere.
Tn6 DDE FP: DD(E)-Tn6 binding inhibition, primary FP screen | P02675 | 0.21% of 370,000 active | AID 720509 | Fibrin DD(E) TRITC-Tn6 fluorescence polarization displacement | inhibition, % at 8.3 µM;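 active = inhibition above a per-campaign cutoff: mean of compounds within control limits plus 3 SD, cut at about 15% in these data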;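 also: 0% = median of all compound wells on the plate and 100% = blocking peptide control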
KLK7 zymogen act: activators of human kallikrein-7 zymogen. 0.9% of 370,000 active. P49862. purified proKLK7, EDANS-DABCYL substrate fluorescence; 100% is mature enzyme control, 0% vehicle. activation, % at 7 µM. AID 652039;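 active = activation above the mean of all tested compounds plus 3 SD, computed per campaign excluding outliers beyond control limits, cut at about 13% in these data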
NRP1-CendR mod: modulators of CendR peptide binding to human neuropilin-1. O14786. FAM-RPARPAR peptide binding to NRP-1, fluorescence polarization. inhibition, % at 25 µM. 0.85% of 360,000 active;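 active = inhibition or corrected inhibition above about 18%, plus a signal ratio from 0.5 to 1.5, limit read from the data, passing the limit was not always enough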
PLCb3 inh: blocks human PLC-beta3 enzyme activity; Q01970; 0.18% of 370,000 active; inhibition, % at 12.2 µM; AID 720704; Purified PLC-beta3, fluorogenic substrate, fluorescence; in the data active = inhibition above about 11%;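 also: 0% = median of compound wells on plate and 100% = full blocker control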
Target sequence (Q01970 whole entry, looked up): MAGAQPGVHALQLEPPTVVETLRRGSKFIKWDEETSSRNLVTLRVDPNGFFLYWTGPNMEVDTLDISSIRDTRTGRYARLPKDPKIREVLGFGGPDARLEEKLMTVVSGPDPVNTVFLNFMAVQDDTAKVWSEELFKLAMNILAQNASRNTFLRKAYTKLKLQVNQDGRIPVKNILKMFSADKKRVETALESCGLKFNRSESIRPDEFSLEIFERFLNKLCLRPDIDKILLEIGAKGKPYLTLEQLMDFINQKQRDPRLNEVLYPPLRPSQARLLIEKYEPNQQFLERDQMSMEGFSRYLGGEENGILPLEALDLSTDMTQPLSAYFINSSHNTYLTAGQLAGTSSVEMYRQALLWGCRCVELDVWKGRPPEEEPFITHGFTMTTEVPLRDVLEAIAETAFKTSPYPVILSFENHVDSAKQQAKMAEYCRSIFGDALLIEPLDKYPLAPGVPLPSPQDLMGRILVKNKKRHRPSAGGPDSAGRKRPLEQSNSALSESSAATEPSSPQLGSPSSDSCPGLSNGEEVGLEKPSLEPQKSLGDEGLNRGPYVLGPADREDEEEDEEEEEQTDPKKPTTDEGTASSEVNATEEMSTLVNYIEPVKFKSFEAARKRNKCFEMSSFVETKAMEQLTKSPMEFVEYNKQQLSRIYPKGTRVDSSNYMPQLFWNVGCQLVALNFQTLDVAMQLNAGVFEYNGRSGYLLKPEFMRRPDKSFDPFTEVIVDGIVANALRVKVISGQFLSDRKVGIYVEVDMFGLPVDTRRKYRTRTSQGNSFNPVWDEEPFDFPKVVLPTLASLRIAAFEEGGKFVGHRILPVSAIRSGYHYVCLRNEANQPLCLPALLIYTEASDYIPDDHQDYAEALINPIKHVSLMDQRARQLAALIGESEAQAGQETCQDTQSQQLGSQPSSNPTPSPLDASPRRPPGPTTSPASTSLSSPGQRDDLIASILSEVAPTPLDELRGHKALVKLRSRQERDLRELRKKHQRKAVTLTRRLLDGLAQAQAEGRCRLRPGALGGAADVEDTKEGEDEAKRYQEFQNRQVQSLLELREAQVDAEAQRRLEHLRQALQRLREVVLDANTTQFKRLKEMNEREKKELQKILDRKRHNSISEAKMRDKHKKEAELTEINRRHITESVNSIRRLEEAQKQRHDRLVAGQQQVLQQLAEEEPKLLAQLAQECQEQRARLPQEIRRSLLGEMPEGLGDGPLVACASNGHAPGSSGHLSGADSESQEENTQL
PLC-gamma1 inh: inhibitors of human phospholipase C gamma1 | AID 720700 | purified PLC-gamma1, fluorogenic substrate, fluorescence | 0.84% of 370,000 active | inhibition, % at 12.2 µM; in the data active = inhibition above about 9.5%
DDE Tn7 FP inh: DD(E)-Tn7 binding inhibition, primary FP screen. P02675. 0.13% of 370,000 active. inhibition, % at 8.3 µM. FP displacement of FITC-Tn7 peptide from fibrin DD(E); 0% = median of compound wells per plate;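 active = inhibition above the mean of compounds falling within the control limits plus 3 SD of them, cut at about 14% in these data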;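 also: 0% = plate median of compound wells and 100% = 10 µM Aha-Tn7 peptide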
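System: human fibrin DD(E); quantity: Fibrin-DD(E) at 2 µM final; also added: fluorescent Tn7 probe at 0.1 µM; compound dosing: single nominal test concentration of 8.3 µM per compound; schedule: 10 min preincubation, 3 h with tracer, room temperature; detection: fluorescence polarization of the labelled Tn7 tracer; repeats: one replicate per compound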
KLK7 act conf: proKLK7 activation, confirmation | shares compounds with KLK7 zymogen act | purified proKLK7, EDANS-DABCYL substrate fluorescence; scaled: vehicle 0, mature enzyme 100 | activation, % at 7 µM | 68% of 3,200 active;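 active = activation, as change over the incubation, above the mean of all tested compounds plus 3 SD, cut at about 13% in these data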
EDANS-DABCYL int: counter-screen for kallikrein-7 activators: EDANS-DABCYL optical interference. shares compounds with KLK7 zymogen act. EDANS-DABCYL substrate fluorescence interference, no enzyme, 4 h; solvent 0%, active enzyme control 100%. activation, % at 7 µM. 80% of 3,200 active. AID 686952;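 active = activation above the all-compound mean plus 3 SD, ignoring values outside control-based bounds, cut at about 4.8% in these data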;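 also: value is the 4 h activation minus the activation read at time zero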
* marks the source's active call; other numbers are inactive results.

Screening COc1ccc(OC)c(C(c2c(O)nc(SC)[nH]c2=O)c2c(O)nc(SC)[nH]c2=O)c1 returned Tn6 DDE FP -3.9, KLK7 zymogen act 12.8*, NRP1-CendR mod 12.6, PLCb3 inh -92.5, PLC-gamma1 inh -79.3, DDE Tn7 FP inh 1.0, KLK7 act conf 15.3* and EDANS-DABCYL int 14.7*.
Screening CCOC(=O)c1cc2c(=O)n3cccc(C)c3nc2n(CCOC)c1=NC(C)=O returned Tn6 DDE FP -1.4, KLK7 zymogen act 15.2*, NRP1-CendR mod 3.5, PLCb3 inh -217.5, PLC-gamma1 inh -151.6, DDE Tn7 FP inh -7.3, KLK7 act conf 10.5 and EDANS-DABCYL int 9.4*.
`N#Cc1c(-c2cccnc2)c2c([nH]c1=O)-c1ccccc1OC2` gave Tn6 DDE FP -4.7, KLK7 zymogen act 72.5*, NRP1-CendR mod 3.1, PLCb3 inh inactive, PLC-gamma1 inh inactive, DDE Tn7 FP inh 7.4, KLK7 act conf 66.0* and EDANS-DABCYL int 70.8*.
Screening CCOC(=O)c1cc(-c2ccco2)nc2c1c(C)nn2CCC#N returned Tn6 DDE FP 1.0, KLK7 zymogen act 31.6*, NRP1-CendR mod -23.0, PLCb3 inh inactive, PLC-gamma1 inh inactive, DDE Tn7 FP inh -8.1, KLK7 act conf -48.2 and EDANS-DABCYL int -66.3.
`N#CCC[C@H]1CC[C@]2(CCCN(C(=O)c3ccno3)C2)O1` gave Tn6 DDE FP -0.4, KLK7 zymogen act -0.1, PLCb3 inh -0.6, PLC-gamma1 inh 4.7 and DDE Tn7 FP inh 2.6.
CCOC(=O)c1cnc2c(ccc3ccccc32)c1NCCO was read as Tn6 DDE FP -5.4, KLK7 zymogen act 0.0, NRP1-CendR mod -12.6, PLCb3 inh -36.6, PLC-gamma1 inh -24.8 and DDE Tn7 FP inh 5.3.
`CCCc1cc(NCCCN2CCOCC2)n2c(nc3ccccc32)c1C#N` gave Tn6 DDE FP 8.5, KLK7 zymogen act -11.3, NRP1-CendR mod 1.2, PLCb3 inh inactive, PLC-gamma1 inh -454.3 and DDE Tn7 FP inh -1.1.
For COc1cc2c(cc1OC)CN(C1CCCN(Cc3cccc(C(C)=O)c3)C1)CC2 (stereo unspecified) the results were Tn6 DDE FP -2.8, KLK7 zymogen act 22.9*, NRP1-CendR mod 13.8, PLCb3 inh -249.8, PLC-gamma1 inh -140.3, DDE Tn7 FP inh -5.6, KLK7 act conf 9.7 and EDANS-DABCYL int 11.5*.
Screening CCCCc1cc(=O)oc2cc(O)cc(O)c12 returned Tn6 DDE FP -0.5, KLK7 zymogen act 78.0*, NRP1-CendR mod -7.7, PLCb3 inh inactive, PLC-gamma1 inh inactive, DDE Tn7 FP inh 5.7, KLK7 act conf 69.7* and EDANS-DABCYL int 69.8*.
Screening FC(F)(F)Oc1cccc(Cn2ccc3ccc(-c4ccc5ccn(Cc6cccc(OC(F)(F)F)c6)c5c4)cc32)c1 returned Tn6 DDE FP -5.3, KLK7 zymogen act -0.8, PLCb3 inh -56.7, PLC-gamma1 inh -48.9 and DDE Tn7 FP inh -1.1.
`CCCn1c(N)c(N(CCOC)C(=O)COC(=O)c2ccccc2NCCO)c(=O)[nH]c1=O` gave Tn6 DDE FP 9.1, KLK7 zymogen act 24.3*, NRP1-CendR mod 2.8, PLCb3 inh inactive, PLC-gamma1 inh inactive, DDE Tn7 FP inh 3.0, KLK7 act conf 28.7* and EDANS-DABCYL int 29.1*.
CCOc1ccccc1Oc1c(C)oc2c(CN3CCN(C)CC3)c(O)ccc2c1=O was read as Tn6 DDE FP -1.2, KLK7 zymogen act 77.3*, NRP1-CendR mod 1.7, PLCb3 inh inactive, PLC-gamma1 inh inactive, DDE Tn7 FP inh -1.4, KLK7 act conf 76.8* and EDANS-DABCYL int 74.3*.
`COc1ccc(OC)c(NCCN2C(=O)c3ccccc3C2=O)c1` gave Tn6 DDE FP 2.5, KLK7 zymogen act 0.4, NRP1-CendR mod 1.1, PLCb3 inh 4.3, PLC-gamma1 inh 3.6 and DDE Tn7 FP inh 5.6.

Screening results: PubChem, several laboratories
